Laboratory results from ChEMBL document CHEMBL2150950, “Effect of 4-aryl-2-methyl-5-nitro-1,4-dihydropyridine-3-carboxylates on the guinea pig papillary muscle and isolated human vena saphena magna that is used for coronary artery bypass grafting” (2011).
The source made the active and inactive calls. The calls are words filed in the database; no cut-off is given here.

Tests used:
[1] = Vasodilatory activity in human vena saphena magna assessed as relaxation of phenylephrine-induced smooth muscle contraction at 10^-7 to 10^-4 M; format: functional
Procedure, shortened: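 Saphenous vein rings came from 37 CABG patients. They were bathed in Tyrode's solution (mM: NaCl 137, KCl 5.4, CaCl2 1.8, MgCl2 0.9, Tris HCl 10, glucose 5; pH 7.4), equilibrated 45–60 min and washed every 15 min. Rings were precontracted with 10^-4 M phenylephrine, then given cumulative test agent at 10^-7 to 10^-4 M. Isometric relaxation was recorded, as means ± SE.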

[2] = (§1) Ionotropic effect in guinea pig ventricle papillary muscles assessed as lengthening of 90% repolarized cardiac action potential duration time at 10^-6 M by microelectrode technique relative to untreated control (reference value: 209 to 222 APD50 ms) in presence of 3.1 x 10^-6 M inward rectifier current blocker BaCl2; format: functional, Cavia porcellus
[3] = as §1, with “at 10^-7” for “at 10^-6”; format: functional, Cavia porcellus
[4] = as §1, with “50%” for “90%”, “180” for “209”, “192” for “222”; format: functional, Cavia porcellus
[5] = as §1, with “of 50%” for “of 90%”, “at 10^-7” for “at 10^-6”, “value: 180” for “value: 209”, “to 192” for “to 222”; format: functional, Cavia porcellus
[6] = as §1, with “of 25%” for “of 90%”, “at 10^-4” for “at 10^-6”, “value: 120” for “value: 209”, “to 131 APD25” for “to 222 APD50”; format: functional, Cavia porcellus
[7] = as §1, with “25%” for “90%”, “120” for “209”, “131 APD25” for “222 APD50”; format: functional, Cavia porcellus
[8] = as §1, with “of 25%” for “of 90%”, “at 10^-7” for “at 10^-6”, “value: 120” for “value: 209”, “to 131 APD25” for “to 222 APD50”; format: functional, Cavia porcellus
[9] = as §1, with “of 10%” for “of 90%”, “at 10^-5” for “at 10^-6”, “value: 52” for “value: 209”, “to 54 APD10” for “to 222 APD50”; format: functional, Cavia porcellus
[10] = as §1, with “10%” for “90%”, “52” for “209”, “54 APD10” for “222 APD50”; format: functional, Cavia porcellus
[11] = Ionotropic effect in guinea pig right ventricle papillary muscles assessed as contraction force at 10^-4 M by force transduction assay relative to untreated control (reference value: 100%) in presence of 3.1 x 10^-6 M inward rectifier current blocker BaCl2; format: functional, Cavia porcellus, Heart right ventricle
[12] = Ionotropic effect in guinea pig right ventricle papillary muscles assessed as contraction force at 10^-6 M by force transduction assay relative to untreated control (reference value: 100%) in presence of 3.1 x 10^-6 M inward rectifier current blocker BaCl2; format: functional, Cavia porcellus, Heart right ventricle
[13] = Ionotropic effect in guinea pig right ventricle papillary muscles assessed as contraction force at 10^-7 M by force transduction assay relative to untreated control (reference value: 100%) in presence of 3.1 x 10^-6 M inward rectifier current blocker BaCl2; format: functional, Cavia porcellus, Heart right ventricle
[14] = as §1, with “at 10^-7” for “at 10^-6”, “of 1” for “of 3.1”, “M IKr channel” for “M inward rectifier current”, “blocker Sotalol” for “blocker BaCl2”; format: functional, Cavia porcellus
[15] = as §1, with “25%” for “90%”, “120” for “209”, “131 APD25” for “222 APD50”, “1” for “3.1”, “IKr channel” for “inward rectifier current”, “Sotalol” for “BaCl2”; format: functional, Cavia porcellus
[16] = (§2) Ionotropic effect in guinea pig ventricle papillary muscles assessed as lengthening of 25% repolarized cardiac action potential duration time at 10^-7 M by microelectrode technique relative to untreated control (reference value: 120 to 131 APD25 ms) in presence of 1 x 10^-6 M IKr channel blocker Sotalol; format: functional, Cavia porcellus
[17] = as §2, with “10%” for “25%”, “52” for “120”, “54 APD10” for “131 APD25”; format: functional, Cavia porcellus
[18] = (§3) Ionotropic effect in guinea pig ventricle papillary muscles assessed as lengthening of 90% repolarized cardiac action potential duration time at 10^-4 M by microelectrode technique relative to untreated control (reference value: 209 to 222 APD50 ms) in presence of 2 x 10^-5 M KATP channel blocker glibenclamide; format: functional, Cavia porcellus
[19] = as §3, with “10^-5” for “10^-4”; format: functional, Cavia porcellus
[20] = as §3, with “10^-6” for “10^-4”; format: functional, Cavia porcellus
[21] = as §2, with “of 2” for “of 1”, “x 10^-5” for “x 10^-6”, “M KATP” for “M IKr”, “blocker glibenclamide” for “blocker Sotalol”; format: functional, Cavia porcellus
[22] = as §3, with “10%” for “90%”, “10^-7” for “10^-4”, “52” for “209”, “54 APD10” for “222 APD50”; format: functional, Cavia porcellus
[23] = Ionotropic effect in guinea pig right ventricle papillary muscles assessed as contraction force at 10^-4 M by force transduction assay relative to untreated control (reference value: 100%) in presence of 2 x 10^-5 M KATP channel blocker glibenclamide; format: functional, Cavia porcellus, Heart right ventricle
[24] = Ionotropic effect in guinea pig right ventricle papillary muscles assessed as contraction force at 10^-5 M by force transduction assay relative to untreated control (reference value: 100%) in presence of 2 x 10^-5 M KATP channel blocker glibenclamide; format: functional, Cavia porcellus, Heart right ventricle
[25] = Ionotropic effect in guinea pig right ventricle papillary muscles assessed as contraction force at 10^-7 M by force transduction assay relative to untreated control (reference value: 100%) in presence of 2 x 10^-5 M KATP channel blocker glibenclamide; format: functional, Cavia porcellus, Heart right ventricle
[26] = Ionotropic effect in guinea pig ventricle papillary muscles assessed as lengthening of 90% repolarized cardiac action potential duration time at 10^-7 M by microelectrode technique relative to untreated control (reference value: 132 to 176 APD50 ms); format: functional, Cavia porcellus, Papillary muscle
[27] = Ionotropic effect in guinea pig ventricle papillary muscles assessed as lengthening of 50% repolarized cardiac action potential duration time at 10^-4 M by microelectrode technique relative to untreated control (reference value: 132 to 176 APD50 ms); format: functional, Cavia porcellus, Papillary muscle
[28] = Ionotropic effect in guinea pig ventricle papillary muscles assessed as lengthening of 25% repolarized cardiac action potential duration time at 10^-4 M by microelectrode technique relative to untreated control (reference value: 84 to 104 APD25 ms); format: functional, Cavia porcellus, Papillary muscle
[29] = Ionotropic effect in guinea pig ventricle papillary muscles assessed as lengthening of 25% repolarized cardiac action potential duration time at 10^-6 M by microelectrode technique relative to untreated control (reference value: 84 to 104 APD25 ms); format: functional, Cavia porcellus, Papillary muscle
[30] = Ionotropic effect in guinea pig ventricle papillary muscles assessed as lengthening of 10% repolarized cardiac action potential duration time at 10^-7 M by microelectrode technique relative to untreated control (reference value: 37 to 47 APD10 ms); format: functional, Cavia porcellus, Papillary muscle

CCCOCCOC(=O)C1=C(C)NC=C([N+](=O)[O-])C1c1ccccc1OC(F)F (stereo not given)
Activity [1]: Active
Time [2]: 250.7 ms
Time [3]: 237 ms
Time [4]: 224 ms
Time [5]: 210 ms
Time [6]: 158 ms
Time [7]: 149.7 ms
Time [8]: 146.5 ms
Time [9]: 63.4 ms
Time [10]: 60.9 ms
Activity [11]: 204.5%
Activity [12]: 118%
Activity [13]: 111.4%
Time [14]: 224.4 ms
Time [15]: 132.9 ms
Time [16]: 130 ms
Time [17]: 54.2 ms
Time [18]: 276 ms
Time [19]: 265 ms
Time [20]: 247 ms
Time [21]: 141 ms
Time [22]: 59.5 ms
Activity [23]: 211%
Activity [24]: 163%
Activity [25]: 103%
Time [26]: 221.6 ms
Time [27]: 222 ms
Time [28]: 146.9 ms
Time [29]: 118.6 ms
Time [30]: 40 ms
